Bounds are passed on as bounds.

Series [1] deals with Tumor Cell line. Nature of the series: The compound was evaluated in vitro for the log10 molecular concentration that caused 50 % of 60 human tumor cell line kills. Format: ADME, cell-based. The method in brief:
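Human tumor cell lines (leukemia, non-small-cell lung, ovarian, renal) were preincubated 24 h. Platinum complexes were then added as five 10-fold dilutions, 0.01–100 μM, for 48 h, followed by in situ fixation and staining, with solubilized stain read spectrophotometrically. Log LC50 (50% cell kill) was averaged across cell lines within one experiment.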

For series [2], the system named is Tumor Cell line. In words: Evaluated in vitro for the log10 molecular concentration that caused […] tumor growth of 60 human tumor cell lines. Format: functional, cell-based. The procedure, abridged:
(§1)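 Cells preincubated 24 h, then exposed to the agent at five 10-fold dilutions (0.01–100 μM for the platinum complexes) for 48 h. Cells fixed in situ and stained; solubilized stain read spectrophotometrically. Panel of leukemia, non-small-cell lung, ovarian and renal lines. Log GI50 or TGI taken per cell line in one experiment, then averaged across lines.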

Series [3] deals with Tumor Cell line. In words: Evaluated in vitro for the log10 molecular concentration that caused 50 % inhibition of tumor growth of 60 human tumor cell lines. Format: functional, cell-based. The method in brief:
as §1

On to CARBOPLATIN [listing 1 of 2 here], for which, in the series on Tumor Cell line [1], the “Log LC50” value is reported as over -3.61. In the case of CARBOPLATIN [listing 2 of 2 here], the concentration for total growth inhibition (TGI) (commonly the concentration at which net growth stops) with Tumor Cell line [2] worked out at 214 µM. Moreover, the concentration for 50% growth inhibition (GI50) (commonly the concentration giving 50% growth inhibition) in the series with Tumor Cell line [3] turned out to be 107 µM. Consider CISPLATIN [listing 1 of 2 here], for which the “Log LC50” value in the series with Tumor Cell line [1] is on record as over -3.35. As to CISPLATIN [listing 2 of 2 here], in the series on Tumor Cell line [2], the total growth inhibition concentration (TGI) came to 33.9 µM. In the series with Tumor Cell line [3], the GI50 was 4.47 µM. With “[Bis(aminomethyl)diethylsilane]tetrachloroplatinum(IV) [listing 1 of 2 here]”, in the series on Tumor Cell line [1], the “Log LC50” value is on record as over -4.02. With “[Bis(aminomethyl)diethylsilane]tetrachloroplatinum(IV) [listing 2 of 2 here]”, in the series with Tumor Cell line [2], net growth stopped (TGI) at 46.8 µM. The concentration for 50% growth inhibition (GI50) with Tumor Cell line [3] was determined as 3.02 µM. With “[Bis(aminomethyl)dimethylsilane]dichloroplatinum (II)”, in the series with Tumor Cell line [1], the “Log LC50” value is on record as over -4.01. On the same count and under the same terms, with “[Bis(aminomethyl)dimethylsilane]tetrachloroplatinum(IV)” the figure was over -4.02. On the same count and under the same terms, with “[Bis(aminomethyl)ethylmethylsilane]tetrachloroplatinum(IV) [listing 1 of 2 here]” the figure was over -4.02. “[Bis(aminomethyl)ethylmethylsilane]tetrachloroplatinum(IV) [listing 2 of 2 here]”: in the series on Tumor Cell line [2], the total growth inhibition concentration (TGI) is 39.8 µM. The GI50 with Tumor Cell line [3] amounted to 6.17 µM. On to “[Bis(aminomethyl)pentamethylenesilane]dichloropaltinum(II) [listing 1 of 2 here]”, for which the “Log LC50” value in the series with Tumor Cell line [1] is listed as over -4.01. Turning to “[Bis(aminomethyl)pentamethylenesilane]dichloropaltinum(II) [listing 2 of 2 here]”, total growth inhibition in the series on Tumor Cell line [2] (TGI) required 67.6 µM. In the series with Tumor Cell line [3], this substance had a concentration for 50% growth inhibition (GI50) of 11.7 µM. Regarding “[Bis(aminomethyl)pentamethylenesilane]tetrachloropaltinum(IV) [listing 1 of 2 here]”, the “Log LC50” value with Tumor Cell line [1] is recorded as over -4.01. “[Bis(aminomethyl)pentamethylenesilane]tetrachloropaltinum(IV) [listing 2 of 2 here]” returned a total growth inhibition concentration (TGI) in the series with Tumor Cell line [2] of 50.1 µM. This substance returned a concentration for 50% growth inhibition (GI50) in the series on Tumor Cell line [3] of 4.17 µM. “[Bis(aminomethyl)tetramethylenesilane]dichloropaltinum(II) [listing 1 of 2 here]”: the “Log LC50” value in the series with Tumor Cell line [1] is reported as over -4. Turning to “[Bis(aminomethyl)tetramethylenesilane]dichloropaltinum(II) [listing 2 of 2 here]”, total growth inhibition in the series with Tumor Cell line [2] (TGI) required 89.1 µM. The substance further registered a concentration for 50% growth inhibition (GI50) in the series with Tumor Cell line [3] of 25.7 µM. As to “[Bis(aminomethyl)tetramethylenesilane]tetrachloropaltinum(IV) [listing 1 of 2 here]”, the “Log LC50” value in the series on Tumor Cell line [1] is over -4.

For the substance “[Bis(aminomethyl)tetramethylenesilane]tetrachloropaltinum(IV) [listing 2 of 2 here]”, in the series on Tumor Cell line [2], the TGI is 49 µM. Besides, in the series with Tumor Cell line [3], growth was halved (GI50) at 4.47 µM. “cis-Bis[[(trimethylsilyl)methyl]amino]tetrachloroplatinum(IV) [listing 1 of 2 here]”: the “Log LC50” value in the series on Tumor Cell line [1] is over -4.06.

Substance “cis-Bis[[(trimethylsilyl)methyl]amino]tetrachloroplatinum(IV) [listing 2 of 2 here]” had a TGI in the series with Tumor Cell line [2] of 22.9 µM. In the series with Tumor Cell line [3], this substance came in with a concentration for 50% growth inhibition (GI50) of 5.89 µM.

Values taken from ChEMBL document CHEMBL1128557, “Synthesis, antitumor activity, and chemical properties of silaplatin and related platinum (II) and platinum (IV) complexes derived from beta-silyl amines” (J Med Chem, 1995).
